Where two headings read alike, the source gives them in different places. Blank lines part the entries; values can stand above or below the molecule they belong to.
Assays:
[1] = molecular target: T1, homomeric human CNGA3 channels (Homo sapiens, UniProt Q16281); format: biochemical; settings: for IMAX cAMP (Hill fit): normalized to maximum cGMP current; for EC50: read-out: K1/2 cGMP (Hill fit); for gating effect (increase in cGMP apparent affinity) compared with MMP9: within 40 min of exposure, MMP2 10 nM, trypsin 10 nM, collagenase 100 nM
T1 sequence (Q16281 1-694): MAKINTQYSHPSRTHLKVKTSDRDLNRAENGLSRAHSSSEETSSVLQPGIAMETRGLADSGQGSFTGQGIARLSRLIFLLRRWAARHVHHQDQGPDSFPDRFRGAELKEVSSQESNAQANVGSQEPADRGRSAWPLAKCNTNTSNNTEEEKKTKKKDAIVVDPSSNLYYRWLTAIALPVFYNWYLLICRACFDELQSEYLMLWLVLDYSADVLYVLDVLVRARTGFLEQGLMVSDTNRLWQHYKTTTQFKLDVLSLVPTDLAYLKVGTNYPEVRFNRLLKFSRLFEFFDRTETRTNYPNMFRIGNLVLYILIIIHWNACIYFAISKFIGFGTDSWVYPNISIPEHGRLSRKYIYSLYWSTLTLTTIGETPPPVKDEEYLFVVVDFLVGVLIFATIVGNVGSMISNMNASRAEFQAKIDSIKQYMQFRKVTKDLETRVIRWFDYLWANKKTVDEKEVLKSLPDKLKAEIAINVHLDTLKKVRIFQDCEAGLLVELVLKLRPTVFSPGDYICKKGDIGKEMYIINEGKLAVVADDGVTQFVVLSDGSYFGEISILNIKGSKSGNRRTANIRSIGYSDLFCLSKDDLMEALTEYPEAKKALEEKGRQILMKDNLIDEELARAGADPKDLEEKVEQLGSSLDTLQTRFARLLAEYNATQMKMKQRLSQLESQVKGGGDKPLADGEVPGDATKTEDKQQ

[2] = molecular target: T2, heteromeric CNGA3 + CNGB3 channels (Homo sapiens, UniProt Q16281+Q9NQW8); format: biochemical
T2 sequence (Q16281 1-694): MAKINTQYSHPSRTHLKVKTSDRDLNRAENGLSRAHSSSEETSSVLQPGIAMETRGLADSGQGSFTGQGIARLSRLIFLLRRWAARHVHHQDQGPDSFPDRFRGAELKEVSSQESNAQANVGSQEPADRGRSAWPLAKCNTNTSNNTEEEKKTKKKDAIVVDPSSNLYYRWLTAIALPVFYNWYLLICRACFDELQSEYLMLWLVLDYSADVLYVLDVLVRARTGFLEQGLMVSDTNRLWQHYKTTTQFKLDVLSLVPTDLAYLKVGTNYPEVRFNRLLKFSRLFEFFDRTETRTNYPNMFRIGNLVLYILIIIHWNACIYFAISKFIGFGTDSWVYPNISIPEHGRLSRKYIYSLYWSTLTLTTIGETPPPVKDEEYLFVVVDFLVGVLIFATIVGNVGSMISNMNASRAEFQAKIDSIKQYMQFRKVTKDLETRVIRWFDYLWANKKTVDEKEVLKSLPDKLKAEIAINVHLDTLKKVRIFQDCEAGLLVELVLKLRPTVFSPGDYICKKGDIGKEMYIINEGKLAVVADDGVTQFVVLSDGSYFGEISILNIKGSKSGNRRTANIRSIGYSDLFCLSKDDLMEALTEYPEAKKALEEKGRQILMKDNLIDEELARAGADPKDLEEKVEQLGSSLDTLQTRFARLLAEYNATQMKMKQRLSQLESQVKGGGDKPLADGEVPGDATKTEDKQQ
T2 sequence (Q9NQW8 1-809): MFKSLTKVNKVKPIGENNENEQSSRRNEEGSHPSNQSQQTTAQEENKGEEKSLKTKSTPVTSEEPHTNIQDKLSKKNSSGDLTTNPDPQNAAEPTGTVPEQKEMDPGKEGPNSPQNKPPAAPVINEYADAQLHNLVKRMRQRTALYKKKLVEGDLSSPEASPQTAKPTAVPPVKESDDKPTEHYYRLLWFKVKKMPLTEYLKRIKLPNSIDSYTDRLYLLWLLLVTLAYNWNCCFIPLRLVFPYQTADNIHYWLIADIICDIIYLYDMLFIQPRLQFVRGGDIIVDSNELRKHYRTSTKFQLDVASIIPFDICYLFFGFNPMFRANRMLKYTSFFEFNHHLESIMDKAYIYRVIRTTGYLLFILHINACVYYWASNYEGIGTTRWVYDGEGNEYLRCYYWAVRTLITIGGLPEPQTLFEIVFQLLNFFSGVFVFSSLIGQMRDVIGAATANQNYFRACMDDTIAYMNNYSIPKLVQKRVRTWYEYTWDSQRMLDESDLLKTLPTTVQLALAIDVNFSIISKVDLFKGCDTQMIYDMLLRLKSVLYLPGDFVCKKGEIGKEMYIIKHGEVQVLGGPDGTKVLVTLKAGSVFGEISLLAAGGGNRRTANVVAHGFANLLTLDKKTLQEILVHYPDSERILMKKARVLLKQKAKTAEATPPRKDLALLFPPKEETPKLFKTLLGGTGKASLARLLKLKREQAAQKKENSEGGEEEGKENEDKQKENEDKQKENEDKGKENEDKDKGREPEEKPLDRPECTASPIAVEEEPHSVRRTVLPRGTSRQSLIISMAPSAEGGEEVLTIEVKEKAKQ

[3] = molecular target: native rod photoreceptor CNG channels; assay: Inside-out patches excised from Xenopus rod outer segments; format: biochemical, Xenopus laevis
Method in brief: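 Retinas dissected from Xenopus laevis into frog Ringer's (pH 7.6), and rod outer segments freed by gentle agitation. Inside-out patches (pipettes 3–6 MΩ) at 20–23°C, with 130 mM NaCl, 0.2 mM EDTA, 3 mM HEPES (pH 7.2) solutions.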

homomeric CNGA1 channels = molecular target: T3, homomeric CNGA1 channels (Bos taurus, UniProt Q00194); assay: Inside-out patch-clamp of oocyte patches expressing rod homomeric CNGA1 channels; format: biochemical, bovine
T3 sequence (Q00194 1-690): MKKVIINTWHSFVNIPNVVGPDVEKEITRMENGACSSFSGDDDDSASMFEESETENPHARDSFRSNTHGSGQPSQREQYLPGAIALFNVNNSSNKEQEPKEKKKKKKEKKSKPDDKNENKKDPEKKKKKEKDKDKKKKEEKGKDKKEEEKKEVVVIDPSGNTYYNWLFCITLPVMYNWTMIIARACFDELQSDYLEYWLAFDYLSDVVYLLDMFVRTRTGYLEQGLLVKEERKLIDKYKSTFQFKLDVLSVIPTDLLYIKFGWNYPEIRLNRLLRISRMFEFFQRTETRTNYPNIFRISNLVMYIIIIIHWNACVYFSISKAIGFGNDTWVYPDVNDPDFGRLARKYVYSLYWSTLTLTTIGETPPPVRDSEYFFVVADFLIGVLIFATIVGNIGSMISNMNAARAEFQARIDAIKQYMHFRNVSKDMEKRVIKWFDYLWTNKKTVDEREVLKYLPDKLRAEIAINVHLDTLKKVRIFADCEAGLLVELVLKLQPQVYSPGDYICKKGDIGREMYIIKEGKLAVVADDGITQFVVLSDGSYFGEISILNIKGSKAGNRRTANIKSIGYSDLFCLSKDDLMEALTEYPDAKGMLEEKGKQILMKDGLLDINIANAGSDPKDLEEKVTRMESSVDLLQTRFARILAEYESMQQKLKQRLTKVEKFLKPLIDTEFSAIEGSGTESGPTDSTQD

[4] = molecular target: heteromeric CNGA1 + CNGB1 channels (UniProt Q00194+Q14028); format: biochemical, bovine CNGA1, human CNGB1; settings: for EC50: read-out: K1/2 cGMP (Hill fit)
Chain of heteromeric CNGA1 + CNGB1 channels (Q14028 whole entry, one chain of several): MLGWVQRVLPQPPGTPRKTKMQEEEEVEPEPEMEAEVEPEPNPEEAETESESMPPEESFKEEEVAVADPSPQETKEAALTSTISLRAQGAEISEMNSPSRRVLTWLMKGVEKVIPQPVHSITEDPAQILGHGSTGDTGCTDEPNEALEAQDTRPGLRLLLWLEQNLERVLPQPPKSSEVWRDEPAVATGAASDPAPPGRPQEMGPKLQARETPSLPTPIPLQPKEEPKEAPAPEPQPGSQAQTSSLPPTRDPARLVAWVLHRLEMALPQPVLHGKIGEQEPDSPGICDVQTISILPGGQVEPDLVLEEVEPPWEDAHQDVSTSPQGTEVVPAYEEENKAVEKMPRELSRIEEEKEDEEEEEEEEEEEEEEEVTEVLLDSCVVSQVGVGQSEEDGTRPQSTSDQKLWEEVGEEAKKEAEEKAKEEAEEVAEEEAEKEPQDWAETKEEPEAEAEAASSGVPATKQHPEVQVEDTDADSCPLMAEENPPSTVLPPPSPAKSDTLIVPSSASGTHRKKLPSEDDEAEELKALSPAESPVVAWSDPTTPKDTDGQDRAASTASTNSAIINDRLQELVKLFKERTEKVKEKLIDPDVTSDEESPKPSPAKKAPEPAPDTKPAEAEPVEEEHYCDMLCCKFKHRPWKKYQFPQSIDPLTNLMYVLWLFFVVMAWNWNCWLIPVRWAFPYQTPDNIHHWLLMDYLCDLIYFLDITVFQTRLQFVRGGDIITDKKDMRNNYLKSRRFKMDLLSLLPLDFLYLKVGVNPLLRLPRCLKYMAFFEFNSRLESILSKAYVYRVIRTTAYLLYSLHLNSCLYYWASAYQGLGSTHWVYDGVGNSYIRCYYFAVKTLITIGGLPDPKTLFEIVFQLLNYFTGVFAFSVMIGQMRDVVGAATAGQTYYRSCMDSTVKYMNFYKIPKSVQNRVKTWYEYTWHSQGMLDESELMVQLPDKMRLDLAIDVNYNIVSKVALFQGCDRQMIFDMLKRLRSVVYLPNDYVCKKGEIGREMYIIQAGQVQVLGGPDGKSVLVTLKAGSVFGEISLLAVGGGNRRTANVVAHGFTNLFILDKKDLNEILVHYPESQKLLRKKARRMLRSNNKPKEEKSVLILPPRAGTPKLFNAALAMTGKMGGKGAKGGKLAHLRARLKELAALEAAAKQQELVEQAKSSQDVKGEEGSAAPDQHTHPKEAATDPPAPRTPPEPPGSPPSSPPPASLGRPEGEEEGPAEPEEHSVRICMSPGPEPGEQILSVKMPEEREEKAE

[5] = representative control patch, t0 (Fig 1F)
[6] = representative control patch, t80 (Fig 1F)
[7] = representative control patch, t40 (Fig 4B)
[8] = representative control patch, t60 (Fig 1B)
[9] = representative control patch, t0 (Fig 9C)
[10] = representative control patch, t40 (Fig 9C)

efficacy of cAMP, IcAMP/IMAX ([1]; control patches, 60 min, n = 6): 0.15 ± 0.05
nH cAMP (Hill fit) [1, 5]: 1.1
IMAX cAMP (Hill fit) [1, 5]: 0.29
nH cAMP (Hill fit) [1, 6]: 1.0
IMAX cAMP (Hill fit) [1, 6]: 0.14
Molecule: Nc1ncnc2c1ncn2[C@@H]1O[C@@H]2COP(=O)(O)O[C@H]2[C@H]1O [cAMP, cyclic adenosine monophosphate]

effect on the increased persistent current after MMP9 ([2]; data not shown): inhibited
Molecule: CCCCNc1ccc(C(=O)OCCN(C)C)cc1 [tetracaine]

2 μM cGMP current, I2μM/IMAX ([2]; control, 80 min, n = 4-6): 0.03 ± 0.006
EC50 ([2]; read-out: K1/2,GMP, time-matched control, 80 min, n = 4-6): 16.4 µM
EC50 ([2]; read-out: K1/2 cGMP (Hill fit), representative control patch, t0 (Fig 8A)): 15.7 µM
EC50 ([2]; read-out: K1/2 cGMP (Hill fit), representative control patch, t80 (Fig 8A)): 16.5 µM
nH cGMP (Hill fit) ([2]; representative control patch, t0 (Fig 8A)): 2.1
IMAX cGMP (Hill fit) ([2]; representative control patch, t0 (Fig 8A), normalized to maximum t0 cGMP current): 1.0
nH cGMP (Hill fit) ([2]; representative control patch, t80 (Fig 8A)): 1.9
EC50 ([3]; read-out: K1/2 cGMP (Hill fit), representative control patch, t0 (Fig 11A)): 19.3 µM
EC50 ([3]; read-out: K1/2 cGMP (Hill fit), representative control patch, t25 (Fig 11A)): 28.1 µM
EC50 ([3]; read-out: initial K1/2 cGMP, native CNG channels, initial value): 23.5 ± 2.1 µM
nH cGMP (Hill fit) ([3]; representative control patch, t0 (Fig 11A)): 2.6
nH cGMP (Hill fit) ([3]; representative control patch, t25 (Fig 11A)): 2.6
equilibrium constant for the allosteric transition (L) ([1]; A3 control, cGMP, 80 min post excision, allosteric model fit (Fig 10A)): 180
Hill slope nH, cGMP ([1]; control patches, 60 min, n = 6): 2.2 ± 0.2
EC50 [1, 7]: 8 µM
EC50 [1, 8]: 10.3 µM
nH cGMP (Hill fit) ([1]; representative control patch, t0 (Fig 1B)): 2.9
IMAX cGMP (Hill fit) ([1]; representative control patch, t0 (Fig 1B), normalized to maximum t0 cGMP current): 1.0
nH cGMP (Hill fit) [1, 7]: 2.3
nH cGMP (Hill fit) [1, 8]: 2.1
equilibrium constant for the allosteric transition (L) (homomeric CNGA1 channels; A1 control, cGMP, 40 min post excision (Fig 10B)): 40
nH cGMP (Hill fit) (homomeric CNGA1 channels; representative control patch, t0 (Fig 9A)): 2.2
IMAX cGMP (Hill fit) (homomeric CNGA1 channels; representative control patch, t0 (Fig 9A), normalized to maximum t0 cGMP current): 1.0
nH cGMP (Hill fit) (homomeric CNGA1 channels; representative control patch, t40 (Fig 9A)): 2.2
equilibrium constant for the allosteric transition (L) ([4]; A1+B1 control, cGMP, 40 min post excision (Fig 10B)): 20
EC50 [4, 9]: 59.4 µM
EC50 [4, 10]: 55.6 µM
nH cGMP (Hill fit) [4, 9]: 2.3
IMAX cGMP (Hill fit) ([4]; representative control patch, t0 (Fig 9C), normalized to maximum t0 cGMP current): 1.0
nH cGMP (Hill fit) [4, 10]: 2.4
Molecule: Nc1nc2c(ncn2[C@@H]2O[C@@H]3COP(=O)(O)O[C@H]3[C@H]2O)c(=O)[nH]1 [cGMP, cyclic guanosine monophosphate]

gating effect (increase in cGMP apparent affinity) compared with MMP9 [1]: failed to produce similar gating effects
Molecule: collagenase

B1: MMP2: active human recombinant MMP2 (Calbiochem, PF023), closely related gelatinase/metalloproteinase (protein, UniProt P08253 110-660, looked up)
72 kDa type IV collagenase: YNFFPRKPKWDKNQITYRIIGYTPDLDPETVDDAFARAFQVWSDVTPLRFSRIHDGEADIMINFGRWEHGDGYPFDGKDGLLAHAFAPGTGVGGDSHFDDDELWTLGEGQVVRVKYGNADGEYCKFPFLFNGKEYNSCTDTGRSDGFLWCSTTYNFEKDGKYGFCPHEALFTMGGNAEGQPCKFPFRFQGTSYDSCTTEGRTDGYRWCGTTEDYDRDKKYGFCPETAMSTVGGNSEGAPCVFPFTFLGNKYESCTSAGRSDGKMWCATTANYDDDRKWGFCPDQGYSLFLVAAHEFGHAMGLEHSQDPGALMAPIYTYTKNFRLSQDDIKGIQELYGASPDIDLGTGPTPTLGPVTPEICKQDIVFDGIAQIRGEIFFFKDRFIWRTVTPRDKPMGPLLVATFWPELPEKIDAVYEAPQEEKAVFFAGNEYWIYSASTLERGYPKPLTSLGLPPDVQRVDAAFNWSKNKKTYIFAGDKFWRYNEVKKKMDPGFPKLIADAWNAIPDNLDAVVDLQGGGHSYFFKGAYYLKLENQSLKSVKFGSIKSDWLGC
gating effect (increase in cGMP apparent affinity) compared with MMP9 [1]: indistinguishable from the effect produced by MMP9

gating effect (increase in cGMP apparent affinity) compared with MMP9 [1]: failed to produce similar gating effects
B2: trypsin: extracellular serine protease, Trypsin-EDTA (Gibco, 25200) (protein, UniProt P00761 9-231, looked up)
Trypsin: IVGGYTCAANSIPYQVSLNSGSHFCGGSLINSQWVVSAAHCYKSRIQVRLGEHNIDVLEGNEQFINAAKIITHPNFNGNTLDNDIMLIKLSSPATLNSRVATVSLPRSCAAAGTECLISGWGNTKSSGSSYPSLLQCLKAPVLSDSSCKSSYPGQITGNMICVGFLEGGKDSCQGDSGGPVVCNGQLQGIVSWGYGCAQKNKPGVYTKVCNYVNWIQQTIAAN
modifications: EDTA
